Published values collected from several papers.
Protocols differ between the studies behind these lines.
Target: Serine/threonine-protein kinase Nek7 (NEK7, Homo sapiens, UniProt Q8TDX7)

SMILES	test	system	setting	endpoint	result
CN1CCN(c2cnc3c(C4CCN(C(=O)c5ccc(OC(F)(F)F)cc5N)CC4)ncnc3c2)CC1	cell-free assay, competition with immobilised ligand		1 µM	remaining binding	100%
CNC(=O)c1cc(Oc2ccc(NC(=O)Nc3ccc(Cl)c(C(F)(F)F)c3)cc2)ccn1	enzyme activity, inhibitor		10 µM	inhibition	-7%
COc1cc(Cl)c(C(=O)N[C@@H](CN[C@H]2CC[C@@H](N)CC2)Cc2ccc(C#N)cc2)cc1-c1ccc(CN[C@H](C)c2ccc(C)cc2)o1	enzyme activity, inhibitor		1 µM	remaining activity	99%
CS(=O)(=O)CCNCc1ccc(-c2ccc3ncnc(Nc4ccc(OCc5cccc(F)c5)c(Cl)c4)c3c2)o1	cell-free assay		0.5 µM	remaining signal	98.7%
Cn1c2c(c3ccc(Cl)c(Cl)c31)C(C#N)C1(CCOCC1)NC2=O (stereo not shown)	thermal stability, DSF		10 µM	ΔTm	-0.5 °C
Cc1ccc(Nc2nccc(N(C)c3ccc4c(C)n(C)nc4c3)n2)cc1S(N)(=O)=O	enzyme activity, inhibitor		0.3 µM	inhibition	-6%
CC1(C)NC(=O)c2[nH]c3c(Cl)c(Cl)ccc3c2C1C#N (stereo not shown)	thermal stability, DSF		10 µM	ΔTm	-0.4 °C
Nc1c(C(=O)NCc2ccc(C(=O)NCCCC3CCCCC3)cc2)cnn1-c1ccccc1	cell-free assay, competition with immobilised ligand		0.1 µM	remaining binding	99%
CCN1CCN(Cc2ccc(NC(=O)c3ccc(C)c(Oc4ccnc5[nH]ccc45)c3)cc2C(F)(F)F)CC1	target engagement in cells, inhibitor, chemoproteomics	A-375	0.5 µM	inhibition	-0.545%
CCCS(=O)(=O)Nc1ccc(F)c(C(=O)c2c[nH]c3ncc(-c4ccc(Cl)cc4)cc23)c1F	enzyme activity, inhibitor		1 µM	inhibition	< 10%
C[C@@H](c1cccc(C#N)c1)n1cc(Cl)cc(C(N)=O)c1=N	cell-free assay, competition with immobilised ligand		1 µM	remaining binding	89%
CCN(CC)CCNC(=O)c1c(C)[nH]c(/C=C2\C(=O)Nc3ccc(F)cc32)c1C	enzyme activity, inhibitor		10 µM	inhibition	-6%
Nc1ncnc2occ(-c3ccc(NC(=O)Nc4cc(C(F)(F)F)ccc4F)cc3)c12	cell-free assay, inhibitor		20 µM	remaining signal	4%
CN([C@@H]1CCc2c(CC(=O)O)c3cc(S(C)(=O)=O)ccc3n2C1)S(=O)(=O)c1ccc(F)cc1	cell-free assay, competition with immobilised ligand		1 µM	remaining binding	98%
Cc1cc(NC(=O)c2cccc3cc(-c4cccc5[nH]nc(N)c45)ccc23)ccc1F	enzyme activity, inhibitor		0.1 µM	activity vs control	96%
CCCOc1ccc(OC)c(F)c1C(=O)c1ccc(C(=O)N[C@@H]2CNC[C@H]2NC(=O)c2ccc3[nH]ncc3c2)cc1	enzyme activity, inhibitor		10 µM	remaining activity	96%

SMILES	test	system	setting	endpoint	result
CCC1(CC)NC(=O)c2c(c3ccc(Cl)c(Cl)c3n2C)C1C#N (stereo not shown)	thermal stability, DSF		10 µM	ΔTm	-0.4 °C
c1ccc(CNc2nc(N3CCOc4ccccc43)nc3c2CCCC3)cc1	target engagement in cells, inhibitor, chemoproteomics		20 mM	inhibition	-6%
Cc1c(C(=O)O)cc(-c2ccc(C3CCNCC3)cc2)c2ccc(-c3ccc(C(F)(F)F)cc3)cc12	binding, competition with immobilised ligand		1 µM	remaining binding	100%
Cn1c2c(c3ccc(Cl)c(Cl)c31)C(C#N)C1(CCN(C(=O)OC(C)(C)C)CC1)NC2=O (racemic)	thermal stability, DSF		10 µM	ΔTm	0 °C
CC(C)(O)[C@H]1CC[C@H](Nc2ccc3ncc(-c4cccc(C(F)(F)F)c4)n3n2)CC1	enzyme activity, inhibitor		1 µM	remaining activity	93.6%
CC(C)(C)c1nc2c(s1)c1nc(N)ncc1c1ccc(NS(=O)(=O)c3c(F)cccc3F)c(F)c12	enzyme activity, inhibitor, radiometric		1 µM	remaining activity	27%
CCOc1cc(-c2nncn2C)ccc1Nc1ncc2cc(C)nc(NCC(C)(C)C)c2n1	enzyme activity, inhibitor, FRET		1 µM	inhibition	< 15%
N#CCCc1ccc2c(c1)-c1[nH]c3ccc([N+](=O)[O-])cc3c1CC(=O)N2	cell-free assay		0.5 µM	remaining signal	87.4%
COc1cccc2c(NCc3ccccc3)nc(-n3c(N)nc4ccccc43)nc12	target engagement in cells, inhibitor, chemoproteomics		20 mM	inhibition	-1%
O=c1nc(-c2ccccn2)sc2ccccc12	binding, competition with immobilised ligand		1 µM	remaining binding	75%
N#CC1c2c([nH]c3c(Cl)c(Cl)ccc23)C(=O)NC12CCCCC2 (racemic)	thermal stability, DSF		10 µM	ΔTm	0.2 °C
CC(C)(O)c1cncc(-c2nc3ccc(F)cc3n2C2CC2)c1	cell-free assay, competition with immobilised ligand		1 µM	remaining binding	100%
O=C(Nc1cnn(-c2csc(C(=O)NC3COC3)c2)c1)Nc1ccccc1Cl	enzyme activity, inhibitor		5 µM	remaining activity	102%
C[C@@]1(Cc2ccc(C#N)cc2)C(=O)N(c2cc(Cl)cc(Cl)c2)c2ncc(C(=O)NC3(c4nc(C5CCC5)no4)CC3)n21	cell-free assay, competition with immobilised ligand		1 µM	remaining binding	100%
Clc1ccc(Nc2nnc(Cc3ccncc3)c3ccccc23)cc1	cell-free assay		0.5 µM	remaining signal	96.8%
